Most compounds without a hit are left out; they make up all but 1.5% or so of the library.
697 NFkB inh = inhibitors of the PMA/ionomycin-induced NF-kB reporter in 697 B cells; 697 B-cell NF-kB luciferase reporter, 16 h; inhibition, % at 4 µM; 0.33% of 330,000 active; in the data active = inhibition above about 35%
GalR3 antag = human GalR3 antagonism | O60755 | HEK293 GalR3-CNG cAMP membrane potential fluorescence; galR3 body fused to GalR1 C-terminus | inhibition, % at 3 µM | 0.44% of 360,000 active | AID 651719;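 active = inhibition above the screen-wide average plus 3 SD, cut at about 13% in these data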;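 note: forskolin and galanin both at EC90 stimulate the cells; cAMP rise reported by CNG channel membrane potential dye signal; 0% = forskolin plus galanin with DMSO and 100% = forskolin alone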
Target sequence (O60755 1-299 limits assumed): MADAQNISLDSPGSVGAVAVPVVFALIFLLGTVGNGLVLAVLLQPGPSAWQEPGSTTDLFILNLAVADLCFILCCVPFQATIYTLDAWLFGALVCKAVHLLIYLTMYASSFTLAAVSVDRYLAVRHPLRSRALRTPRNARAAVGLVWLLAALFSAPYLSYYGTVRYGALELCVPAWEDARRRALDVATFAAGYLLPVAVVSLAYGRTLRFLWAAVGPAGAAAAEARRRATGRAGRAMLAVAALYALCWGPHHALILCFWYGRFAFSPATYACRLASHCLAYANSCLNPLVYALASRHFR
NR2E3 ag-1 = activates human NR2E3 receptor; CHO-S Gal4-NCOR/VP16-NR2E3 two-hybrid, luciferase; inhibition of corepressor binding, % at 3.98 µM; 0.35% of 360,000 active; AID 602229;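 active = inhibition above the mean of all tested compounds plus 3 SD, cut at about 70% in these data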;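 note: 0% = DMSO with NR2E3 transfected cells and 100% = cells lacking NR2E3 construct; higher means lower luciferase signal from less NR2E3 corepressor binding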
Jurkat NFkB inh = inhibitors of the PMA/ionomycin-induced NF-kB reporter in Jurkat cells. PMA/ionomycin-induced NF-kB luciferase reporter, luminescence. inhibition, % at 4 µM. 0.53% of 330,000 active. AID 435003; in the data active = inhibition above about 50%
JMJD2C inh = inhibitors of human GASC-1 (JMJD2C) demethylase | inhibition, % at 2.35 µM | GST-JMJD2C(1-420) H3K9me3 demethylation, DELFIA europium | Q9H3R0 | 0.069% of 330,000 active;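 active = more than half of a compound's replicate wells show inhibition beyond 50%, single wells judged on their own value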;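 note: signal counts dimethyl H3K9 product captured on neutravidin plate; 0% = median of DMSO wells and 100% = 0.3 times that DMSO median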
NR2E3 ag-2 = agonists of human nuclear receptor NR2E3 | GST-NR2E3/biotin-RetCOR TR-FRET, 1536-well | inhibition of corepressor binding, % at 4.78 µM | 0.12% of 320,000 active | AID 2300;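 active = percent inhibition above the cutoff of mean plus 3 SD of all tested compounds, set per screening campaign, cut at about 20% in these data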;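 note: 0% = DMSO wells and 100% = biotin wells as full block of FRET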
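System: GST-NR2E3 and biotin-RetCOR proteins; probe or stimulus: 7 nM biotin-RetCOR; doses: compound at 4.8 µM, single dose; schedule: Compound–protein incubation for 5 h at 4 °C; detection: time-resolved FRET; read-out: percent inhibition; controls: biotin wells as high control, 0.6% DMSO wells as low control; format: 1536-well plates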
Jurkat NFkB conf = lowers PMA/ionomycin-induced NF-kB signal in Jurkat cells; 27% of 2,700 active; shares compounds with Jurkat NFkB inh; Jurkat NF-kB luciferase, 16 h; AID 435020; inhibition, % at 4 µM;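 active = inhibition reaching about 45% at 4 µM in either replicate, limit read from the data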;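 note: plate controls were PMA/ionomycin stimulated DMSO wells for no effect and unstimulated DMSO wells for full effect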
Numbers without * were called inactive; · = no result given.

SMILES	697 NFkB inh	GalR3 antag	NR2E3 ag-1	Jurkat NFkB inh	JMJD2C inh	NR2E3 ag-2	Jurkat NFkB conf
CC1(C)Cc2c(sc(NC(=O)COc3cccc4ccccc34)c2C#N)C(C)(C)N1	-16.7	-3.1	10.2	87.4*	10.2	-41.5	62.4*
COc1ccccc1/C=N/NS(=O)(=O)c1ccccc1	-19.6	-3.4	9.9	90.7*	-6.6	1.8	9.2
CCCN1C(=O)/C(=C/c2c(NCCCOC(C)C)nc3c(C)cccn3c2=O)SC1=S	-2.2	·	26.2	-8.6	-14.4	0.8	·
COc1ccc(C(=O)NN/C(=N/S(=O)(=O)c2ccc(C)cc2)c2ccccc2)cc1	-192.0	-4.0	-147.4	-180.6	-1.4	-1.8	-106.7
Cc1cccc(N2CCN(C(=O)c3ccc(CS(=O)(=O)c4ccccc4C)o3)CC2C)c1 (stereo not drawn)	8.9	-2.3	23.2	65.1*	36.1	3.6	51.9*
CCOc1ccc(S(=O)(=O)/N=C(/Nc2ccc(OC)cc2)c2ccccc2)cc1	2.1	-4.1	-28.3	6.2	-5.5	2.0	·
Cc1ccc(-c2cc(C(F)F)n3ncc(C(=O)N4CCc5ccccc54)c3n2)cc1	-46.1	-5.6	-10.5	61.0*	-4.3	-1.5	46.8*
COc1ccccc1Cn1c(=O)c2ccccc2n2c(SCc3csc(C)n3)nnc12	-1.4	-0.8	-2.8	-11.2	0.9	-1.3	·
COc1ccc(CCNc2nnc(Sc3nnnn3-c3ccccc3)s2)cc1OC	-129.7	-5.7	31.9	77.2*	4.7	-5.9	55.1*
c1ccc(-c2cc(-c3cc(-c4ccccc4)on3)no2)cc1	·	-4.8	-13.1	·	·	·	·
Cc1c(C(=O)N/N=C/c2c(O)ccc3ccccc23)nnn1-c1nonc1N	19.9	-6.1	0.3	54.8*	15.3	2.4	75.5*
O=C(COC(=O)c1cc(S(=O)(=O)N2CCCC2)ccc1O)Nc1ccc(F)cc1F	18.1	-2.1	15.5	70.3*	-0.5	·	25.4
COc1cc(/C=C2\CC(C(C)(C)C)C/C(=C\c3cc(OC)c(OC)c(OC)c3)C2=O)cc(OC)c1OC (stereo not drawn)	-221.8	4.8	-1.9	90.4*	7.6	0.9	-14.3
c1csc(-c2nnc(-c3ccc(N4CCOCC4)cc3)o2)c1	-242.0	-2.4	-149.2	-151.1	10.3	4.1	-62.7
Cc1ccc(C)c(NC(=O)CN(C)C(=O)C2CCN(C(=O)Nc3ccccc3)CC2)c1	21.4	-3.5	-19.0	12.1	-2.0	1.2	·
CCOC(=O)c1ccc2nc(Nc3nc4ccc(F)cc4s3)sc2c1	10.3	-0.2	37.4	55.6*	-18.4	-1.3	84.5*
CCOC(=O)/C=C/S(=O)(=O)c1ccc(NC(C)=O)cc1	19.6	-3.1	33.4	52.7*	-2.2	0.3	37.6
COc1cccc(-c2cc(C(=O)N3C(C)CCCC3C)no2)c1 (stereo not drawn)	-137.2	-6.0	-89.0	-128.2	-3.6	1.4	·
COc1cccc(C2C3=C(CC(C)(C)CC3=O)Nc3cc4c(cc32)OCO4)c1 (stereo not drawn)	-36.2	-0.2	22.8	-26.3	-1.9	2.2	·
COc1ccc(N=Nc2ccc(O)c3ncccc23)cc1	-121.8	-3.8	-19.5	74.0*	-1.7	0.6	-14.1
COc1cc(/C=N/NS(=O)(=O)c2ccc(C)cc2)ccc1OCc1ccc(C(=O)O)cc1	-8.5	-2.7	-213.1	62.9*	8.3	1.2	27.6
CCc1c(-c2ccc(OC)cc2)ncn1Cc1cccc(-c2ccccc2)c1	·	-7.0	·	·	·	·	·
Cc1ccc(C(OCC(O)CNCc2ccc(F)cc2)c2ccccc2)cc1 (stereo not drawn)	-4.0	-8.1	16.8	-5.6	-2.0	0.4	·
Cc1cccc(NC(=O)C2CCCN(S(=O)(=O)c3cccc4nsnc34)C2)n1 (stereo not drawn)	6.2	-0.2	-11.9	12.8	-1.3	6.6	·
CCCCOc1ccc(-c2csc(N)n2)cc1[N+](=O)[O-]	-85.7	-2.1	-162.3	-166.6	10.1	-0.2	4.0
SMILES	697 NFkB inh	GalR3 antag	NR2E3 ag-1	Jurkat NFkB inh	JMJD2C inh	NR2E3 ag-2	Jurkat NFkB conf
CN(Cc1ccc(Cl)cc1)C(CCc1ccccc1)C(=O)NC1CCCCC1 (stereo not drawn)	·	-7.5	2.1	·	·	·	·
O=C(NCc1ccccc1Cl)C(=O)NCC1OCCN1S(=O)(=O)c1cccs1 (stereo not drawn)	3.3	-1.9	-11.7	-6.7	2.0	4.0	·
CCCC1=C(C(=O)OCC)C(/C=C/c2ccccc2)n2ncnc2N1 (stereo not drawn)	-61.9	·	-54.4	53.0*	-3.2	1.4	1.4
Oc1ccccc1C=NNc1nc2ccccc2s1	·	-3.6	-173.7	·	·	·	·
COc1ccc(CNCC(=O)Nc2ccccc2-n2cccc2)cc1	-28.3	-10.5	-22.7	68.4*	-21.8	-2.9	13.1
CC1(C)C[C@H]2C3=CCC4[C@@]5(C)CC[C@H](O[C@@H]6O[C@H](C(=O)O)[C@@H](O)[C@H](O)[C@H]6O)[C@@](C)(CO)C5CC[C@@]4(C)[C@]3(C)C[C@H](O)[C@@]2(CO)[C@@H](O)[C@@H]1O (stereo partly drawn)	10.8	0.1	-3.7	-5.7	2.7	·	·

From PubChem BioAssay
